Test results: ChEMBL document CHEMBL4138242, “Synthesis and antibacterial evaluation of novel cationic chalcone derivatives possessing broad spectrum antibacterial activity” (Eur J Med Chem, 2018)
Active and inactive are the calls of the source. The calls are words filed in the database; no cut-off is given here.

Experiments:
[1] = test system: Escherichia coli; test: Antibacterial activity against drug-resistant NDM1 producing Escherichia coli clinical isolate Ecl-14-56 after 16 to 20 hrs by broth microdilution method; type: functional
In short: (§1)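 CLSI broth microdilution in Mueller-Hinton broth. A 4-6 h culture was diluted to about 10⁶ CFU/mL and mixed 1:1 with compound dilutions prepared at 256 to 0.5 µg/mL from aqueous stocks. Plates were incubated at 37 °C for 16-20 h and read visually for MIC. Each concentration was run in duplicate, and the experiment was repeated at least twice. Vancomycin and meropenem were comparators.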

[2] = test system: Escherichia coli; test: Antibacterial activity against drug-resistant NDM1 producing Escherichia coli clinical isolate EC-14-54 after 16 to 20 hrs by broth microdilution method; type: functional; in short: as §1
[3] = test system: Escherichia coli; test: Antibacterial activity against drug-resistant NDM1 producing Escherichia coli clinical isolate Ecl-14-58 after 16 to 20 hrs by broth microdilution method; type: functional; in short: as §1
[4] = test system: Staphylococcus aureus; test: Antibacterial activity against methicillin-resistant Staphylococcus aureus clinical isolate 20130911034sau after 16 to 20 hrs by broth microdilution method; type: functional; in short: as §1
[5] = test system: Staphylococcus aureus; test: Antibacterial activity against methicillin-resistant Staphylococcus aureus clinical isolate 1104060 after 16 to 20 hrs by broth microdilution method; type: functional; in short: as §1
[6] = test system: Escherichia coli; test: Induction of cytoplasmic membrane depolarization in Escherichia coli ATCC 25922 at 10 to 20 ug/ml measured every 2 mins for 12 mins by DiSC35 dye-based fluorescence assay; type: functional, organism-based
In short: (§2)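 Mid-log cells (~10⁸ CFU/mL) were suspended in PBS (S. aureus) or HEPES/glucose/KCl with EDTA (E. coli). They were preloaded with DiSC3(5) for 30 min (S. aureus) or 40 min (E. coli), and baseline fluorescence was read for 8 min. Compound was added to 20 µg/mL final, and fluorescence (ex 622/em 670 nm) was read every 2 min for 12 min. Water served as control.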

[7] = test system: Escherichia coli; test: Antibacterial activity against drug-resistant NDM1 producing Escherichia coli clinical isolate Ecl-13-62 after 16 to 20 hrs by broth microdilution method; type: functional; in short: as §1
[8] = test system: Escherichia coli; test: Antibacterial activity against drug-resistant NDM1 producing Escherichia coli clinical isolate SM-15-84 after 16 to 20 hrs by broth microdilution method; type: functional; in short: as §1
[9] = test system: Klebsiella pneumoniae; test: Antibacterial activity against drug-resistant carbapenemase producing Klebsiella pneumoniae clinical isolate KP-14-3 after 16 to 20 hrs by broth microdilution method; type: functional; in short: as §1
[10] = test system: Escherichia coli; test: Antibacterial activity against drug-resistant NDM1 producing Escherichia coli clinical isolate CF-13-61 after 16 to 20 hrs by broth microdilution method; type: functional; in short: as §1
[11] = test system: Escherichia coli; test: Induction of inner membrane permeabilization in Escherichia coli ATCC 25922 at 10 to 20 ug/ml measured every 2 mins for 12 mins by propidium iodide staining-based fluorescence assay; type: functional, organism-based
In short: (§3)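 Mid-log cells (~10⁸ CFU/mL) were suspended in PBS (S. aureus) or HEPES/glucose/KCl (E. coli). They were preincubated with propidium iodide for 30 min (S. aureus) or 40 min (E. coli), and baseline fluorescence was read for 8 min. Compound was added to 20 µg/mL final, and fluorescence (ex 535/em 617 nm) was read every 2 min for 12 min.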

[12] = test system: Klebsiella pneumoniae; test: Antibacterial activity against drug-resistant carbapenemase producing Klebsiella pneumoniae clinical isolate KP-14-2 after 16 to 20 hrs by broth microdilution method; type: functional; in short: as §1
[13] = test system: Staphylococcus aureus; test: Antibacterial activity against methicillin-resistant Staphylococcus aureus clinical isolate 0906202 after 16 to 20 hrs by broth microdilution method; type: functional; in short: as §1
[14] = test system: Escherichia coli; test: Antibacterial activity against drug-resistant NDM1 producing Escherichia coli clinical isolate CF-15-61 after 16 to 20 hrs by broth microdilution method; type: functional; in short: as §1
[15] = test system: Staphylococcus aureus; test: Induction of cytoplasmic membrane depolarization in Staphylococcus aureus ATCC 29213 at 10 to 20 ug/ml measured every 2 mins for 12 mins by DiSC35 dye-based fluorescence assay; type: functional, organism-based; in short: as §2
[16] = test system: Enterococcus faecalis; test: Antibacterial activity against Enterococcus faecalis ATCC 29212 after 16 to 20 hrs by broth microdilution method; type: functional
In short: (§4)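 Broth microdilution per CLSI. Bacteria grown 4-6 h (about 10⁸ CFU/mL), then diluted to about 10⁶ CFU/mL. Medium: Mueller-Hinton broth, except Luria-Bertani broth for E. coli. Compounds in sterile water, twofold series 256-0.5 µg/mL, mixed 1:1 with inoculum, 37 °C for 16-20 h. MIC is the lowest concentration without visible growth. Duplicate wells; experiment repeated at least twice.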

[17] = test system: Staphylococcus aureus; test: Antibacterial activity against methicillin-resistant Staphylococcus aureus clinical isolate 1208143 after 16 to 20 hrs by broth microdilution method; type: functional; in short: as §1
[18] = test system: Klebsiella pneumoniae; test: Antibacterial activity against drug-resistant carbapenemase producing Klebsiella pneumoniae clinical isolate KP-14-5 after 16 to 20 hrs by broth microdilution method; type: functional; in short: as §1
[19] = test system: Staphylococcus aureus; test: Antibacterial activity against methicillin-resistant Staphylococcus aureus clinical isolate 1105183 cono7 after 16 to 20 hrs by broth microdilution method; type: functional; in short: as §1
[20] = test system: Staphylococcus aureus; test: Antibacterial activity against methicillin-resistant Staphylococcus aureus clinical isolate 1-may after 16 to 20 hrs by broth microdilution method; type: functional; in short: as §1
[21] = test system: Escherichia coli; test: Antibacterial activity against Escherichia coli ATCC 25922 after 16 to 20 hrs by broth microdilution method; type: functional; in short: as §4
[22] = test system: Escherichia coli; test: Antibacterial activity against drug-resistant NDM1 producing Escherichia coli clinical isolate EA-14-61 after 16 to 20 hrs by broth microdilution method; type: functional; in short: as §1
[23] = test system: Staphylococcus aureus; test: Antibacterial activity against methicillin-resistant Staphylococcus aureus clinical isolate 0831010 after 16 to 20 hrs by broth microdilution method; type: functional; in short: as §1
[24] = test system: Klebsiella pneumoniae; test: Antibacterial activity against drug-resistant carbapenemase producing Klebsiella pneumoniae clinical isolate KP-14-18 after 16 to 20 hrs by broth microdilution method; type: functional; in short: as §1
[25] = test system: Klebsiella pneumoniae; test: Antibacterial activity against drug-resistant carbapenemase producing Klebsiella pneumoniae clinical isolate KP-14-1 after 16 to 20 hrs by broth microdilution method; type: functional; in short: as §1
[26] = test system: Klebsiella pneumoniae; test: Antibacterial activity against drug-resistant carbapenemase producing Klebsiella pneumoniae clinical isolate EC-13-23 after 16 to 20 hrs by broth microdilution method; type: functional; in short: as §1
[27] = test system: Escherichia coli; test: Antibacterial activity against drug-resistant NDM1 producing Escherichia coli clinical isolate KP-13-58 after 16 to 20 hrs by broth microdilution method; type: functional; in short: as §1
[28] = test system: Staphylococcus aureus; test: Antibacterial activity against methicillin-resistant Staphylococcus aureus clinical isolate 20131012632sau after 16 to 20 hrs by broth microdilution method; type: functional; in short: as §1
[29] = test system: Escherichia coli; test: Antibacterial activity against drug-resistant NDM1 producing Escherichia coli clinical isolate 1460 after 16 to 20 hrs by broth microdilution method; type: functional; in short: as §1
[30] = test system: Staphylococcus aureus; test: Induction of inner membrane permeabilization in Staphylococcus aureus ATCC 29213 at 10 to 20 ug/ml measured every 2 mins for 12 mins by propidium iodide staining-based fluorescence assay; type: functional, organism-based; in short: as §3
[31] = Hemolytic activity in sheep RBC after 1 hr; type: ADME, cell-based, Ovis aries, Erythrocyte; conditions: sheep red blood cells (erythrocytes)
In short: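 Sheep red blood cells (150 µL suspension) mixed with 50 µL of compound dilutions (5120-10 µg/mL), 1 h at 37 °C, then centrifuged. Supernatant read at 540 nm. Percent hemolysis calculated relative to RBC-only control (0%) and 0.1% Triton X-100 (100%).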

[32] = test system: Salmonella enterica; test: Antibacterial activity against Salmonella enterica ATCC 13076 after 16 to 20 hrs by broth microdilution method; type: functional; in short: as §4
[33] = test system: Klebsiella pneumoniae; test: Antibacterial activity against drug-resistant carbapenemase producing Klebsiella pneumoniae clinical isolate KP-13-45 after 16 to 20 hrs by broth microdilution method; type: functional; in short: as §1
[34] = test system: Staphylococcus aureus; test: Antibacterial activity against methicillin-resistant Staphylococcus aureus clinical isolate 1207007 after 16 to 20 hrs by broth microdilution method; type: functional; in short: as §1
[35] = test system: Klebsiella pneumoniae; test: Antibacterial activity against drug-resistant carbapenemase producing Klebsiella pneumoniae clinical isolate KP-14-8 after 16 to 20 hrs by broth microdilution method; type: functional; in short: as §1
[36] = test system: Klebsiella pneumoniae; test: Antibacterial activity against drug-resistant carbapenemase producing Klebsiella pneumoniae clinical isolate KP-13-54 after 16 to 20 hrs by broth microdilution method; type: functional; in short: as §1
[37] = test system: Klebsiella pneumoniae; test: Antibacterial activity against drug-resistant carbapenemase producing Klebsiella pneumoniae clinical isolate KP-13-55 after 16 to 20 hrs by broth microdilution method; type: functional; in short: as §1
[38] = test system: Escherichia coli; test: Antibacterial activity against drug-resistant NDM1 producing Escherichia coli clinical isolate Ecl-14-59 after 16 to 20 hrs by broth microdilution method; type: functional; in short: as §1
[39] = test system: Escherichia coli; test: Antibacterial activity against drug-resistant NDM1 producing Escherichia coli clinical isolate EC-13-49 after 16 to 20 hrs by broth microdilution method; type: functional; in short: as §1
[40] = test system: Klebsiella pneumoniae; test: Antibacterial activity against drug-resistant carbapenemase producing Klebsiella pneumoniae clinical isolate KP-14-4 after 16 to 20 hrs by broth microdilution method; type: functional; in short: as §1
[41] = test system: Klebsiella pneumoniae; test: Antibacterial activity against drug-resistant carbapenemase producing Klebsiella pneumoniae clinical isolate KP-14-45 after 16 to 20 hrs by broth microdilution method; type: functional; in short: as §1
[42] = test system: Staphylococcus aureus; test: Antibacterial activity against Staphylococcus aureus ATCC 29213 after 16 to 20 hrs by broth microdilution method; type: functional; in short: as §4

`CCCCCCCC[N+](C)(C)CC(=O)Nc1ccc(C(=O)/C=C/c2ccc(OC)cc2)cc1.[Cl-]` showed an MIC [1] of 8 µg/mL, an MIC [2] of 4 µg/mL and an MIC [3] of 8 µg/mL. For the same compound, the MIC [4] was 1 µg/mL, the MIC [5] was 8 µg/mL and the Activity [6] was “Active”. For the same compound, the MIC [7] was 8 µg/mL, the MIC [8] was 16 µg/mL and the MIC [9] was 8 µg/mL. For the same compound, the MIC [10] was 32 µg/mL, the Activity [11] was “Active” and the MIC [12] was 2 µg/mL. For the same compound, the MIC [13] was 1 µg/mL, the MIC [14] was 8 µg/mL and the Activity [15] was “Active”. It also gave an MIC [16] of 2 µg/mL, an MIC [17] of 1 µg/mL and an MIC [18] of 8 µg/mL. The MIC [19] was 1 µg/mL, the MIC [20] was 1 µg/mL and the MIC [21] was 4 µg/mL. For the same compound, the MIC [22] was 8 µg/mL, the MIC [23] was 0.5 µg/mL and the MIC [24] was 16 µg/mL. It also gave an MIC [25] of 8 µg/mL, an MIC [26] of 8 µg/mL and an MIC [27] of 1 µg/mL. For the same compound, the MIC [28] was 4 µg/mL, the MIC [29] was 8 µg/mL and the Activity [30] was “Active”. It also gave an HC50 at 1 h [31] of 124 µg/mL, an MIC [32] of 4 µg/mL and an MIC [33] of 8 µg/mL. The MIC [34] was 0.5 µg/mL, the MIC [35] was 8 µg/mL and the MIC [36] was 8 µg/mL. The MIC [37] was 16 µg/mL, the MIC [38] was 8 µg/mL and the MIC [39] was 4 µg/mL. For the same compound, the MIC [40] was 4 µg/mL, the MIC [41] was 16 µg/mL and the MIC [42] was 1 µg/mL.
`CCCCCCCC[N+](C)(C)CC(=O)Nc1ccc(C(=O)/C=C/c2cccc(Cl)c2)cc1.[Cl-]` showed an MIC [1] of 4 µg/mL, an MIC [2] of 4 µg/mL and an MIC [3] of 4 µg/mL. For the same compound, the MIC [4] was 0.5 µg/mL, the MIC [5] was 8 µg/mL and the Activity [6] was “Active”. The MIC [7] was 4 µg/mL, the MIC [8] was 16 µg/mL and the MIC [9] was 4 µg/mL. The MIC [10] was 16 µg/mL, the Activity [11] was “Active” and the MIC [12] was 8 µg/mL. The MIC [13] was 4 µg/mL, the MIC [14] was 8 µg/mL and the Activity [15] was “Active”. It also gave an MIC [16] of 1 µg/mL, an MIC [17] of 1 µg/mL and an MIC [18] of 4 µg/mL. The MIC [19] was 1 µg/mL, the MIC [20] was 1 µg/mL and the MIC [21] was 4 µg/mL. For the same compound, the MIC [22] was 4 µg/mL, the MIC [23] was 0.5 µg/mL and the MIC [24] was 8 µg/mL. The MIC [25] was 8 µg/mL, the MIC [26] was 4 µg/mL and the MIC [27] was 1 µg/mL. The MIC [28] was 2 µg/mL, the MIC [29] was 4 µg/mL and the Activity [30] was “Active”. It also gave an HC50 at 1 h [31] of 186 µg/mL, an MIC [32] of 4 µg/mL and an MIC [33] of 4 µg/mL. The MIC [34] was 0.5 µg/mL, the MIC [35] was 4 µg/mL and the MIC [36] was 4 µg/mL. The MIC [37] was 8 µg/mL, the MIC [38] was 4 µg/mL and the MIC [39] was 4 µg/mL. For the same compound, the MIC [40] was 4 µg/mL, the MIC [41] was 8 µg/mL and the MIC [42] was 2 µg/mL.
